# Test results: ChEMBL document CHEMBL5724801, “EUbOPEN Chemogenomics Library - Multiplex” (2024)
# Several values for one entry are separate records, joined by “and”; a condition that tells them apart may be missing. Equal entries are not always repeated.
# System: U2OS
# Assay: Multiplex assay against U2OS
# Assay type: toxicity, cell-based
# Details: human
# Summary of the method: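 With compound added, live cells were imaged on a CQ1 microscope at 37°C and 5% CO2; staining with Hoechst33342, BioTracker Green Microtubule Cytoskeleton Dye, MitoTracker Red and Annexin V Alexa Fluor 680 had been done at seeding. The CellPathfinder machine-learning gating scheme split cells into Hoechst high-intensity objects or normal cells, normal cells into healthy, pyknosed or fragmented nuclei, and pyknosed cells into mitotic or apoptotic. The tubulin, mitochondrial-mass and membrane-permeability phenotypes are per cents of healthy-nucleus cells.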
# [1] = 12 h, 1 µM, compound concentration 1 uM
# [2] = 12 h, 10 µM, compound concentration 10 uM
# [3] = 24 h, 1 µM, compound concentration 1 uM
# [4] = 24 h, 10 µM, compound concentration 10 uM
# [5] = 48 h, 1 µM, compound concentration 1 uM
# [6] = 48 h, 10 µM, compound concentration 10 uM
compound,measurement,setting,value
OCCCNc1cc(-c2ccnc(Nc3cccc(Cl)c3)n2)ccn1,Population Apoptotic (%),[1],88% and 80%
same,Population Fragmented Nuclei (%),[1],38% and 27%
same,Population Healthy Nuclei (%),[1],52% and 51%
same,Population Hoechst High Intensity Objects (%),[1],3% and 5%
same,Population Membrane Permeable-Phenotype (%),[1],8% and 10%
same,Population Mitotic Cells (%),[1],11% and 20%
same,Population Normal (%),[1],97% and 94%
same,Population Pyknosed Nuclei (%),[1],9% and 20%
same,Population Tubulin-Different-Phenotype (%),[1],4% and 5%
same,Total Cell Count,[1],200 and 76
same,Population Apoptotic (%),[2],85% and 91%
same,Population Fragmented Nuclei (%),[2],37% and 24%
same,Population Healthy Nuclei (%),[2],56% and 64%
same,Population Hoechst High Intensity Objects (%),[2],4% and 10%
same,Population Membrane Permeable-Phenotype (%),[2],46% and 47%
same,Population Mitochondria Different-Phenotype (%),[2],36% and 51%
same,Population Mitotic Cells (%),[2],14% and 8%
same,Population Normal (%),[2],95% and 89%
same,Population Pyknosed Nuclei (%),[2],6% and 11%
same,Population Tubulin-Different-Phenotype (%),[2],46% and 61%
same,Total Cell Count,[2],237 and 118
same,Population Apoptotic (%),[3],96% and 94%
same,Population Fragmented Nuclei (%),[3],43% and 40%
same,Population Healthy Nuclei (%),[3],43% and 33%
same,Population Hoechst High Intensity Objects (%),[3],7%
same,Population Membrane Permeable-Phenotype (%),[3],10% and 16%
same,Population Mitochondria Different-Phenotype (%),[3],10% and 25%
same,Population Mitotic Cells (%),[3],4% and 5%
same,Population Normal (%),[3],92%
same,Population Pyknosed Nuclei (%),[3],13% and 25%
same,Population Tubulin-Different-Phenotype (%),[3],6% and 16%
same,Total Cell Count,[3],200 and 77
same,Population Apoptotic (%),[4],88% and 95%
same,Population Fragmented Nuclei (%),[4],37% and 30%
same,Population Healthy Nuclei (%),[4],50% and 49%
same,Population Hoechst High Intensity Objects (%),[4],11% and 12%
same,Population Membrane Permeable-Phenotype (%),[4],34% and 43%
same,Population Mitochondria Different-Phenotype (%),[4],40% and 54%
same,Population Mitotic Cells (%),[4],12% and 4%
same,Population Normal (%),[4],88% and 87%
same,Population Pyknosed Nuclei (%),[4],12% and 20%
same,Population Tubulin-Different-Phenotype (%),[4],37% and 61%
same,Total Cell Count,[4],229 and 128
same,Population Apoptotic (%),[5],95% and 100%
same,Population Fragmented Nuclei (%),[5],56% and 59%
same,Population Healthy Nuclei (%),[5],22% and 11%
same,Population Hoechst High Intensity Objects (%),[5],16% and 12%
same,Population Membrane Permeable-Phenotype (%),[5],30%
same,Population Mitochondria Different-Phenotype (%),[5],14% and 20%
same,Population Mitotic Cells (%),[5],4% and 0%
same,Population Normal (%),[5],83% and 87%
same,Population Pyknosed Nuclei (%),[5],21% and 28%
same,Population Tubulin-Different-Phenotype (%),[5],26% and 10%
same,Total Cell Count,[5],227 and 99
same,Population Apoptotic (%),[6],94% and 96%
same,Population Fragmented Nuclei (%),[6],47% and 50%
same,Population Healthy Nuclei (%),[6],31% and 25%
same,Population Hoechst High Intensity Objects (%),[6],21% and 23%
same,Population Membrane Permeable-Phenotype (%),[6],43% and 65%
same,Population Mitochondria Different-Phenotype (%),[6],45% and 34%
same,Population Mitotic Cells (%),[6],5% and 4%
same,Population Normal (%),[6],78% and 76%
same,Population Pyknosed Nuclei (%),[6],21% and 24%
same,Population Tubulin-Different-Phenotype (%),[6],45% and 65%
same,Total Cell Count,[6],223 and 134
